From ChEMBL document CHEMBL1129072, “4-(Phenylamino)pyrrolopyrimidines: potent and selective, ATP site directed inhibitors of the EGF-receptor protein tyrosine kinase” (J Med Chem, 1996)

Experiments:
[1] = biological target: T1, Epidermal growth factor receptor (Homo sapiens, UniProt P00533); assay: In vitro inhibitory activity against epidermal growth factor receptor
Balb/MK = assay: Inhibition of proliferation of EGF-dependent BALB/MK cells; assay type: functional, cell-based; settings: Mus musculus
[2] = biological target: Proto-oncogene tyrosine-protein kinase Src (Homo sapiens, UniProt P12931); assay: Inhibition of tyrosine kinase c-Src
Procedure, shortened: (§1)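 Enzyme purification and in vitro kinase assay as previously described. Compounds dissolved in DMSO and diluted in buffer to 1% DMSO final in the assay. IC50 values are averages of at least three determinations.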

NIH3T3 [3] = assay: Inhibition of PDGF-stimulated tyrosine phosphorylation in BALB/c3T3 cells; assay type: functional, cell-based; settings: Mus musculus
Procedure, shortened: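 Total cellular tyrosine phosphorylation was stimulated with PDGF in BALB/c 3T3 cells and read by microtiter ELISA. Results are reported as IC50 in µM.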

[4] = biological target: Tyrosine-protein kinase ABL (Homo sapiens, UniProt P00519+P42684); assay: Inhibition of tyrosine kinase v-Abl; assay type: protein assay; procedure, shortened: as §1
[5] = biological target: T1, Epidermal growth factor receptor; assay: Inhibition of EGF-stimulated tyrosine phosphorylation in A431 cells expressing EGF-R
[6] = biological target: Protein kinase C alpha type (Homo sapiens, UniProt P17252); assay: Inhibition of Protein kinase C alpha
Procedure, shortened: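 Enzymes purified as previously reported. Compounds were dissolved in DMSO and diluted in buffer to a final assay DMSO of 1%. IC50 values are averages of at least three determinations.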

NIH3T3 [7] = assay: Inhibition of PDGF-induced c-fos mRNA expression in BALB/c 3T3 cells; assay type: functional, cell-based; settings: Mus musculus

Sequence of Proto-oncogene tyrosine-protein kinase Src (P12931 2-536 limits assumed): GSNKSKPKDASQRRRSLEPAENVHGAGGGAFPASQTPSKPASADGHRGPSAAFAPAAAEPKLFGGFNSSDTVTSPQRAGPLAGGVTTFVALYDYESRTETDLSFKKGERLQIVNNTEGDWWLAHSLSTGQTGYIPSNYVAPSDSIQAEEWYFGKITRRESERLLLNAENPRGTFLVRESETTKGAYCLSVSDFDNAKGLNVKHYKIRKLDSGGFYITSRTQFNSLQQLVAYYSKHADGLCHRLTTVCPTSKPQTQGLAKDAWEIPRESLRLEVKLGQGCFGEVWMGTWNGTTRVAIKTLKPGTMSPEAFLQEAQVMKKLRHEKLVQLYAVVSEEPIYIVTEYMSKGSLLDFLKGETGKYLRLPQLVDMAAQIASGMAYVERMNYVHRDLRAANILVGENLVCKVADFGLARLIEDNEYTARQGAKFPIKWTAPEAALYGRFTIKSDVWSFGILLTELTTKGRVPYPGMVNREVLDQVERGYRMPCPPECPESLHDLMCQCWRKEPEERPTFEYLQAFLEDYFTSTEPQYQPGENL
T1 sequence (P00533 whole entry): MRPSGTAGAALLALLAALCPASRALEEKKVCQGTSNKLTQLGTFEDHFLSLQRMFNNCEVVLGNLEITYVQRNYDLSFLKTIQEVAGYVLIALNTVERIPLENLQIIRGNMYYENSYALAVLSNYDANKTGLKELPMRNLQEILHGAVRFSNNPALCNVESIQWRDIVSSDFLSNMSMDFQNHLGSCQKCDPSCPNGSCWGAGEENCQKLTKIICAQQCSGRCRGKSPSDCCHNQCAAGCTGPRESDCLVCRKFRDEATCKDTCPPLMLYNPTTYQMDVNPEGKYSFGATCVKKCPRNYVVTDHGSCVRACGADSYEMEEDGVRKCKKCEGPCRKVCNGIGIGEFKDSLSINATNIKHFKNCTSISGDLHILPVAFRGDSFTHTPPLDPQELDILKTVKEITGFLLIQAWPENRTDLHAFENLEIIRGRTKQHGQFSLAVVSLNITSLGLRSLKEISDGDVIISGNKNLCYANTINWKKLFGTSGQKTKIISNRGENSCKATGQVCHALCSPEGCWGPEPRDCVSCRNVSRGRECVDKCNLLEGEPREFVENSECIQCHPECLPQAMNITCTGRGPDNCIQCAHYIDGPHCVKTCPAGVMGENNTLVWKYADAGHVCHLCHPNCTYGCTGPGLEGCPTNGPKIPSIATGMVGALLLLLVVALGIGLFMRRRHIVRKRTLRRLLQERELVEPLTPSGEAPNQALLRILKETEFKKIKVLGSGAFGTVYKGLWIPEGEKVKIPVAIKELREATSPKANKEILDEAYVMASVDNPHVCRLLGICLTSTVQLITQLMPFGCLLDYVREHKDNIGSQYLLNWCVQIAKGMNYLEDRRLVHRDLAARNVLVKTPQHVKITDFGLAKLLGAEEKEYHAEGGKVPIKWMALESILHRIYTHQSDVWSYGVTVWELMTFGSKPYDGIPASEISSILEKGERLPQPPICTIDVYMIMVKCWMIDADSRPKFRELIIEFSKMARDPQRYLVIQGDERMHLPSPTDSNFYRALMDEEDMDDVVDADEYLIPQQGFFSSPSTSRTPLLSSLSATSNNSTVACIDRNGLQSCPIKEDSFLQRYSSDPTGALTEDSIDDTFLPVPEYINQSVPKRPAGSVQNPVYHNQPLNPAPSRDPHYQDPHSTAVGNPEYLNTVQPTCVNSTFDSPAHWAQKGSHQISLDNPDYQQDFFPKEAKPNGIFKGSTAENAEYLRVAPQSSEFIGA

Structure (SMILES)	IC50 [1] [µM]	IC50 [2] [µM]	IC50 [4] [µM]	IC50 [6] [µM]	IC50 (Balb/MK) [µM]	other results
Cc1[nH]c2ncnc(N(C)c3cccc(Cl)c3)c2c1C	0.5					
Cc1[nH]c2ncnc(Oc3cccc(Cl)c3)c2c1C	2.5					
Cc1cccc(Nc2ncnc3[nH]c4c(c23)CCCC4)c1		> 100	> 100	> 100	> 50	IC50 (NIH3T3 [3]): > 10 µM; IC50 [5]: > 100 µM
Cc1[nH]c2ncnc(NC3CCCCC3)c2c1C	6.92					
Clc1cccc(Nc2ncnc3[nH]c(-c4ccccc4)c(-c4ccccc4)c23)c1		> 100	> 100		> 50	IC50 (NIH3T3 [3]): > 10 µM
CCc1ccc(Nc2ncnc3[nH]c4c(c23)CCCC4)cc1	> 50					
Cc1[nH]c2ncnc(Nc3cccc(Br)c3)c2c1C		> 100	2.3	> 100	1.4	IC50 (NIH3T3 [3]): > 10 µM; IC50 [5]: 1.5 µM; IC50 (NIH3T3 [7]): > 100 µM
Cc1c(-c2ccccc2)[nH]c2ncnc(Nc3cccc(Cl)c3)c12	0.01	> 100	> 100	> 100	> 50	IC50 (NIH3T3 [3]): > 10 µM; IC50 [5]: 6 µM
Cc1[nH]c2ncnc(Nc3cccc(Cl)c3)c2c1-c1ccccc1	0.23	> 100	> 100		38.3	IC50 [5]: 6 µM
O=C(O)c1cccc(Nc2ncnc3[nH]c4c(c23)CCCC4)c1	25.7					
Cc1nc(Nc2cccc(Cl)c2)c2c(C)c(C)[nH]c2n1	> 100					
Clc1cccc(Nc2ncnc3[nH]c4ccccc4c23)c1	0.006	> 100	30	> 100	0.47	IC50 [5]: 0.12 µM; IC50 (NIH3T3 [7]): > 100 µM
Oc1cccc(Nc2ncnc3[nH]c4c(c23)CCCC4)c1	0.42					
COc1cccc(Nc2ncnc3[nH]c(C)c(C)c23)c1	1.2					
Brc1cccc(Nc2ncnc3[nH]c4c(c23)CCCC4)c1		> 100	> 100	> 100	1.4	IC50 (NIH3T3 [3]): > 10 µM; IC50 [5]: 0.4 µM; IC50 (NIH3T3 [7]): > 100 µM
Clc1cccc(Nc2ncnc3[nH]c4c(c23)CCCC4)c1		> 100	> 100	> 100	0.98	IC50 (NIH3T3 [3]): > 10 µM; IC50 (NIH3T3 [7]): > 100 µM
CCc1ccc(Nc2ncnc3[nH]c(C)c(C)c23)cc1	77.5					
Cc1[nH]c2ncnc(Nc3cccc(C#N)c3)c2c1C	0.2					
Cc1[nH]c2ncnc(Nc3cccc(C(F)(F)F)c3)c2c1C	1.9					
c1ccc(Nc2ncnc3[nH]c4c(c23)CCCC4)cc1		> 100	> 100	> 100		IC50 (NIH3T3 [3]): > 10 µM
COc1cccc(Nc2ncnc3[nH]c4c(c23)CCCC4)c1	0.86					
CCOC(=O)c1cccc(Nc2ncnc3[nH]c(C)c(C)c23)c1	> 100					

The next lines start with results.

IC50 [1] [µM]	IC50 [2] [µM]	IC50 [4] [µM]	IC50 [6] [µM]	Structure (SMILES)	IC50 (Balb/MK) [µM]	other results
1.08				Cc1[nH]c2ncnc(NCc3ccccc3)c2c1C		
1.25				Cc1[nH]c2ncnc(Nc3cccc(O)c3)c2c1C		
	> 100	99	> 100	Cc1[nH]c2ncnc(Nc3cccc(F)c3)c2c1C	29.9	IC50 [5]: > 100 µM
	> 100		75	Cc1[nH]c2ncnc(Nc3ccccc3)c2c1C		IC50 (NIH3T3 [3]): > 10 µM
2.1				Cc1ccc(Nc2ncnc3[nH]c(C)c(C)c23)cc1		
	> 100	40.5	> 100	Cc1[nH]c2ncnc(Nc3cccc(Cl)c3)c2c1C		IC50 (NIH3T3 [7]): > 100 µM
75.1				Cc1[nH]c2ncnc(Nc3ccccc3Cl)c2c1C		
> 50				Cc1[nH]c2ncnc(Nc3ccc(Cl)cc3)c2c1C		
	> 100	5.3	> 100	Cc1cccc(Nc2ncnc3[nH]c(C)c(C)c23)c1	7.2	IC50 [5]: > 100 µM
> 100				CCc1ccccc1Nc1ncnc2[nH]c(C)c(C)c12		
16.3				Cc1[nH]c2ncnc(Nc3cccc(C(=O)O)c3)c2c1C		
